Data on 14 compounds can be found in ChEMBL document CHEMBL1144552, “Synthesis and antitumor activities of a series of novel quinoxalinhydrazides” (Bioorg Med Chem, 2007).

Experiment [1] has as its system MDA-MB-435. The experiment can be described thus: Cytotoxicity against human MDA-MB-435 cells after 72 hrs by MTT assay. The experiment is classed as cell-based. Particulars: MDA-MB-435, 72 h. Summed up:
(§1)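 Monolayer cultures in RPMI 1640 with 10% FBS and 2 mmol/L L-glutamine, 37 °C, 5% CO2, used in exponential growth and checked for mycoplasma by PCR. Cells were seeded in 96-well plates, allowed to attach, then exposed continuously to drug for 72 h. MTT (final 0.5 mg/mL) was added for 4 h at 37 °C, formazan dissolved in DMSO, absorbance read at 570 nm. Triplicate.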

The test system of experiment [2] is HCT-116. The experiment can be described thus: Cytotoxicity against human HCT116 cells expressing p53 gene after 72 hrs by MTT assay. Particulars: HCT-116, 72 h. The format is cell-based. The method, boiled down:
as §1

In experiment [3] the test system is HCT-116. The experiment can be described thus: Cytotoxicity against p53 deficient human HCT116 cells after 72 hrs by MTT assay. The settings on record: HCT-116, 72 h. The experiment is classed as cell-based. The method, boiled down:
as §1

The subject of experiment [4] is HT-29. The experiment can be described thus: Cytotoxicity against human HT29 cells after 72 hrs by MTT assay. The settings on record: HT-29, 72 h. The format is cell-based. The method, boiled down: as §1
Experiment [5] concerns LNCaP. The experiment can be described thus: Cytotoxicity against human LNCap cells after 72 hrs by MTT assay. The experiment is classed as cell-based. Summed up:
as §1

The test system of experiment [6] is MDA-MB-435. The experiment can be described thus: Inhibition of colony formation of human MDA-MB-435 cells at >=1 uM after 24 hrs. The experiment is classed as functional, cell-based. Summed up: (§2)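 Cells were plated at 100 cells/well in 6-well plates and allowed to attach. Serial dilutions were added the next day for 24 h exposure. Cells were then washed in PBS and grown in drug-free medium for 8–10 days until colonies formed. Colonies were fixed in 1% glutaraldehyde for 30 min, stained with 2% crystal violet for 30 min, imaged and counted. Means of at least three independent experiments.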

For experiment [7], the system named is HCT-116. The experiment can be described thus: Inhibition of colony formation of p53 expressing human HCT116 cells at >=1 uM after 24 hrs. The experiment is classed as functional, cell-based. Summed up: as §2
For experiment [8], the system named is HCT-116. The experiment can be described thus: Inhibition of colony formation of p53 deficient human HCT116 cells at >=1 uM after 24 hrs. The experiment is classed as functional, cell-based. The method, boiled down: as §2
Experiment [9] relates to HT-29. The experiment can be described thus: Inhibition of colony formation of human HT29 cells at >=1 uM after 24 hrs. The format is functional, cell-based. The method, boiled down:
as §2

Experiment [10] concerns LNCaP. The experiment can be described thus: Inhibition of colony formation of human LNCap cells at >=1 uM after 24 hrs. The experiment is classed as functional, cell-based. The method, boiled down: as §2

Calls of active or inactive are those of the source. The rule behind the calls is not given here.

`COc1ccccc1C(=O)NNc1nc2ccccc2n2cccc12`: the IC50 in experiment [1], in [2], in experiment [3] and in experiment [4] was greater than 20 µM in each case.
Consider `O=C(NNc1nc2cccc(F)c2n2cccc12)c1cnccn1`, for which the IC50 in experiment [1] amounted to 3 µM; in experiment [2] it was 0.4 µM; in [3] it was 0.3 µM; in experiment [4], 0.3 µM; in [5], 0.4 µM. In addition, the result in experiment [6], in experiment [7], in [8], in [9] and in experiment [10] was Active.
As for `O=C(NNc1nc2cc(F)ccc2n2cccc12)c1cnccn1`, the IC50 came to 4 µM in experiment [1]; 0.6 µM in experiment [2]; 0.9 µM in experiment [3]; 0.9 µM in experiment [4]; 0.4 µM in experiment [5].
Take `O=C(NNc1nc2ccccc2n2cccc12)c1cc2ccccc2[nH]1`: the IC50 in [1], in experiment [2], in [3] and in experiment [4] was greater than 20 µM in each case.
In the case of `O=C(NNc1nc2ccccc2n2cccc12)c1ccc2cc[nH]c2c1`, the IC50 in experiment [1], in experiment [2], in experiment [3] and in experiment [4] was greater than 20 µM in each case.
`O=C(NNc1nc2cc(F)ccc2n2cccc12)c1cnc2ccccc2n1`: the IC50 in [1] worked out at 15 µM; in [2], 8 µM; in experiment [3], 11 µM; in experiment [4] it was 13 µM.
As for `O=C(NNc1nc2cc(F)ccc2n2cccc12)c1ccco1`, the IC50 in [1], in [2], in experiment [3] and in [4] was greater than 20 µM in each case.
Regarding `NCCC(=O)NNc1nc2ccccc2n2cccc12`, the IC50 in [1], in experiment [2], in [3] and in [4] was greater than 20 µM each time.
As to `O=C(NNc1nc2ccccc2n2cccc12)c1c[nH]c2ccccc12`, the IC50 in experiment [1], in experiment [2], in experiment [3] and in [4] was greater than 20 µM each time.
For `O=C(NNc1nc2ccccc2n2cccc12)C1CSCN1` (centres undefined), the IC50 was greater than 20 µM in experiment [1], 15 µM in experiment [2], 10 µM in experiment [3] and 14 µM in experiment [4].
Regarding `O=C(NNc1nc2cc(F)ccc2n2cccc12)c1cccs1`, the IC50 in experiment [1], in experiment [2], in experiment [3] and in experiment [4] was greater than 20 µM in each case.
Turning to `O=C(NNc1nc2cc(F)ccc2n2cccc12)c1ccccc1F`, the IC50 in experiment [1], in [2], in [3] and in [4] was greater than 20 µM throughout.
On to `O=C(NNc1nc2cc(F)ccc2n2cccc12)c1cccnc1`, for which the IC50 in [1], in experiment [2], in experiment [3] and in experiment [4] was greater than 20 µM each time.
On to `O=C(NNc1nc2cc(F)ccc2n2cccc12)c1ccccn1`, for which the IC50 in experiment [1] is greater than 20 µM; in experiment [2], greater than 20 µM; in [3], greater than 20 µM; in [4], 17 µM; in [5], greater than 20 µM.
